# Assay outcomes deposited in PubChem by Sanford-Burnham Center for Chemical Genomics.
# A selection: hits, their analogues and other compounds. The true share with any hit is near 0.79%.
# hIAP block: blocks human intestinal alkaline phosphatase. P09923. AID 2544. hit rate 0.12% among 330,000. purified IAP, CDP-Star luminescence, 30 min. inhibition, % at 10 µM;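 active means inhibition reaching a set limit with compound at 10 µM in the primary screen, cut at about 35% in these data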;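 further: plate controls were DMSO wells with enzyme for no effect and no-enzyme buffer wells for full effect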
# Target sequence (P09923 whole entry, looked up): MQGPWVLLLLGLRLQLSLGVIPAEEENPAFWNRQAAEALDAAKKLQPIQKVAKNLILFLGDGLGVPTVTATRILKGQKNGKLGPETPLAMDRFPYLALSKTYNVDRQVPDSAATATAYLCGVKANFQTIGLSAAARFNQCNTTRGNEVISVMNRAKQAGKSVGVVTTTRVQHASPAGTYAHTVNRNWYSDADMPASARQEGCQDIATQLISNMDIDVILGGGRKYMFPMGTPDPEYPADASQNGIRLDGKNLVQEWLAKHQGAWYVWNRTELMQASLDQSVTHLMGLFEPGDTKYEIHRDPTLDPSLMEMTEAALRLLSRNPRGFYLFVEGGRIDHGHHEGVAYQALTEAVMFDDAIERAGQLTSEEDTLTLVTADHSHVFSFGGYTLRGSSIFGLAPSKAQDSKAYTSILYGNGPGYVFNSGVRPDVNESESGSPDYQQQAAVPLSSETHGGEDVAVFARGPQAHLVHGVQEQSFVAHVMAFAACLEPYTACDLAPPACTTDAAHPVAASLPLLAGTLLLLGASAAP
# bIAP inhibitor: blocks bovine intestinal alkaline phosphatase activity. 190,000 tested, under 10 active. purified bovine IAP, CDP-star luminescence, 30 min. inhibition, % at 20 µM;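 active means over 50% inhibition of intestinal alkaline phosphatase at 20 µM in the single-dose screen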
#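 Incubation: 30 min reaction at room temperature / Material: purified bovine intestinal alkaline phosphatase (IAP) enzyme / Input: enzyme at 1/65,000,000 dilution / Dosing: 20 µM single dose / Signal: CDP-star luminescence signal / Reagent: CDP-star chemiluminescent phosphatase substrate, 30 µM final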
# mIAP act: increases mouse intestinal alkaline phosphatase activity; activation factor at 10 µM; hit rate 0.24% among 330,000; muIAP, CDP-Star luminescence, 30 min; active compounds read high; 1 = vehicle-only enzyme signal, 0 = enzyme-free wells;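 active means activation factor of at least 2 at 20 µM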
#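 System: Mouse IAP enzyme | Also added: CDP-Star substrate | Dosing: Compounds dispensed in DMSO | Schedule: 30 min enzyme-substrate-compound incubation at room temperature | Technique: Chemiluminescence readout | Control set: DMSO-only wells and no-enzyme negative control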
# mIAP block: mouse IAP inhibition | purified mouse IAP, CDP-Star luminescence, 30 min | inhibition, % at 10 µM | hit rate 0.2% among 330,000 | AID 2806;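 active means inhibition of at least 40% at 10 µM in the primary screen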;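 further: plate controls were DMSO with enzyme for no effect and no enzyme wells for full effect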
# bIAP activator: increases bovine intestinal alkaline phosphatase activity | activation factor at 20 µM | hit rate 0.17% among 200,000 | purified bovine IAP, CDP-star luminescence, 30 min; active compounds read high; fold of DMSO-control signal, blank-subtracted | AID 1016;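 active means activation factor of 2 or more at 20 µM, a signal rise over negative controls twice the positive control's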
# hIAP act: increases human intestinal alkaline phosphatase activity. P09923. purified human IAP, CDP-Star luminescence, 30 min; active compounds read high; 1 = vehicle-only enzyme, 0 = enzyme-free background. activation factor at 10 µM. hit rate 0.16% among 330,000. AID 2524;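 active means activation factor of the enzyme at least 2-fold when tested at 20 µM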
# hIAP act confirm: human IAP activation confirmation. shares compounds with hIAP act. purified IAP, CDP-Star luminescence, 30 min; active compounds read low. activation (%Activity, negative = activation), % at 8.3 µM. hit rate 10% among 880;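 active means at least twofold enzyme activation in any of six single-dose repeats, which the averaged readout prints as negative percent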
# * marks the source's active call; other numbers are inactive results; · = no result given.
SMILES,hIAP block,bIAP inhibitor,mIAP act,mIAP block,bIAP activator,hIAP act,hIAP act confirm
COc1cccc(C2c3c(-c4cc(Cl)c(C)cc4O)n[nH]c3C(=O)N2Cc2cccnc2)c1 (stereo unspecified),-136.6,-15.1,1.16,-15.9,1.2,2.37*,-17.7
c1ccc(-c2nc(NCCCN3CCOCC3)c3ccccc3n2)cc1,-104.0,3.9,1,-0.1,1,2.04*,-9.4
Cn1nccc1C(=O)N1CCN(c2ccccc2F)CC1,46.5*,·,1.02,-2.5,·,0.535,5.7
CC1CC(C)(C)CC2(C1)NC(=O)N(CC(=O)NCc1ccccc1F)C2=O (stereo unspecified),1.2,·,0.931,6.9,·,0.988,·
c1ccc(-c2nnc(-c3ccccc3)o2)cc1,12.9,1.5,1.01,-0.8,1,0.871,·
c1ccc(-c2nnsc2Sc2ccccn2)cc1,8.3,25.0,0.98,2.0,0.8,0.917,·
COc1cc(NC(C)CCCN)c2ncccc2c1 (stereo unspecified),51.7*,·,0.991,0.9,·,0.483,-48.5
COc1ccc(C2C(C(=O)/C=C/c3ccco3)=C(O)C(=O)N2CCN2CCOCC2)cc1OC (stereo unspecified),10.0,5.7,0.833,16.7,0.9,0.9,·
COc1ccc(NC(=O)C2CCN(S(=O)(=O)c3ccc(C)cc3)CC2)cc1OC,-11.8,8.2,1.23,-22.9,0.9,1.12,·
CCN(CC)S(=O)(=O)c1cccc(C(=O)NC2CCCCC2)c1,5.9,3.1,0.926,7.4,1,0.941,·
CCOC(=O)c1cc(-c2ccccc2)nn1CC1CC(c2ccc(OC)cc2)=NO1 (stereo unspecified),-14.8,·,1.03,-3.2,·,1.15,·
CC1=C/C(=C\C=C(C#N)C#N)N(C)c2ccccc21,36.2*,·,0.757,24.3,·,0.638,4.2
CS(=O)(=O)c1ccc(Cl)c(NC(=O)COC(=O)CNC(=O)c2sc3ccccc3c2Cl)c1,-8.4,·,1.07,-7.0,·,1.08,·
Nc1ncnc2c1C(c1ccccc1)c1c(ccc3ccccc13)O2 (stereo unspecified),4.4,·,1.82,-82.4,·,0.956,·
COc1ccc(NC(=O)/C(C#N)=C\c2ccc(N3CCOCC3)o2)cc1,38.9*,39.6,0.795,20.5,0.6,0.611,2.5
CCOc1cccc(OCCOCCOc2ccccc2C(C)=O)c1,-124.2,8.8,1.07,-6.6,0.9,2.24*,-219.0*
CCc1ccc(NC(=O)C2CCCN(S(=O)(=O)c3ccc4c(c3)CC(C)N4C(C)=O)C2)cc1 (stereo unspecified),-13.8,·,1.32,-32.2,·,1.14,·
c1ccc(-c2csc(NC3CCCCC3)n2)cc1,20.4,·,0.961,3.9,·,0.796,·
C/C(CC(=O)Nc1ccc(F)cc1)=N\NC(=O)COc1ccccc1,-1.0,·,0.88,12.0,0.5,1.01,·
COc1ccc(CC2CC(=O)N(c3ccc(C)cc3)C2=O)cc1 (stereo unspecified),-106.2,·,1.02,-1.9,·,2.06*,23.2
CC(C)(C)c1cccc(C2(O)C(=O)c3ccccc3C2=O)c1O,58.1*,·,0.951,4.9,·,0.419,5.0
COc1cccc(-c2nc(CS(=O)(=O)CC(=O)Nc3cc(OC)ccc3OC)c(C)o2)c1,36.5*,·,0.974,2.6,·,0.635,31.5
Cc1c(CCOC(=O)CC23CC4CC(CC(C)(C4)C2)C3)sc[n+]1CC(=O)c1ccccc1,1.6,43.0,0.624,37.6,0.6,0.984,·
COc1cccc(N2CC(O)=C(c3nc4ccccc4c(=O)[nH]3)C2=N)c1,-111.7,0.8,0.911,8.9,1,2.12*,-54.8
COc1ccc(C2c3c(-c4ccccc4O)n[nH]c3C(=O)N2Cc2ccco2)cc1 (stereo unspecified),-123.2,·,0.949,5.1,·,2.23*,-72.8
SMILES,hIAP block,bIAP inhibitor,mIAP act,mIAP block,bIAP activator,hIAP act,hIAP act confirm
Cc1onc(-c2c(F)cccc2Cl)c1C(=O)N(Cc1ccccc1)C(C)C,6.2,·,0.999,0.1,·,0.938,·
C/C(=N/NC(=O)c1ccc(Cn2cccn2)o1)c1cccc(NC(=O)c2ccncc2)c1,46.0*,·,1.05,-4.9,·,0.54,-100.7*
CC(NC(=S)NC1CCCCC1)c1ccccc1 (stereo unspecified),3.9,·,1.17,-16.8,·,0.961,·
Cc1ccc(CN2CCSc3ccc(C(=O)NC4CCCC4)cc32)cc1,-26.3,·,1.22,-21.8,·,1.26,·
Cc1ccc(C2c3c(-c4ccccc4O)n[nH]c3C(=O)N2Cc2ccncc2)cc1 (stereo unspecified),-130.7,14.1,1.12,-12.0,0.9,2.31*,-22.6
COc1ccc(CCNC(=O)c2cc(-c3ccc(C)c(C)c3O)n[nH]2)cc1OC,-91.4,-37.2,1.08,-8.3,1.4,1.91,·
CCc1nnc(NC(=O)CSc2nnc(C)c(=O)n2N)s1,46.5*,·,1.05,-5.2,·,0.535,41.3
CCC(OC(=O)C1=Cc2ccccc2OC1)C(=O)NC1CCCC1 (stereo unspecified),66.1*,8.7,0.969,3.1,0.9,0.339,-52.5*
O=C(CCCC(=O)N/N=C\c1ccccn1)N/N=C\c1ccccn1,-102.4,-6.5,1.04,-4.4,1.1,2.02*,2.4
C[C@H](NC(=O)c1nc[nH]c1C(=O)N1CCc2ccccc2C1)C(=O)OC(C)(C)C,-170.5,·,1.15,-14.5,·,2.71*,-56.9
Cc1cc(OCc2cc(C(=O)NC3CCC3)no2)cc(C)c1Cl,38.8*,·,0.979,2.1,·,0.612,-3.4
O=C(NCCCN1CCOCC1)c1ccc2c(c1)N(Cc1ccc(Cl)cc1)C(=O)c1ccccc1S2=O (stereo unspecified),36.9*,·,0.923,7.7,·,0.631,-47.5*
Cc1cc(C)cc(N2CC(O)=C(c3nc4ccccc4c(=O)[nH]3)C2=N)c1,-43.6,-10.8,0.953,4.7,1.1,1.44,·
Cc1nc2c3ccccc3nc(NNC(=O)CCC(=O)N3CCN(c4ccccc4F)CC3)n2n1,-97.0,·,0.931,6.9,·,1.97,·
CCOc1ccccc1C1CC(=O)Nc2c1c(=O)n(C)c(=O)n2C (stereo unspecified),-2.7,1.4,1.15,-14.7,1,1.03,·
O=C(COc1ccccc1)NCC(=O)N/N=C/c1ccc(O)cc1O,-105.3,·,0.996,0.4,·,2.05*,-3.7
Nc1cc(Nc2ccccc2)ccn1,37.9*,·,0.959,4.1,·,0.621,7.9
COc1ccc(C(=O)NNC(=S)NC(=O)/C=C/c2cccs2)cc1,-25.3,-9.2,0.791,20.9,1.1,1.25,·
C1CCC(Nc2nc3nonc3nc2N2CCSCC2)C1,36.6*,-9.2,1.03,-2.6,1.1,0.634,-2.6
COc1cc(C(=O)Nc2ccc3c(c2)OCO3)ccc1OCc1c(C)noc1C,-10.7,0.3,1.01,-1.5,1,1.11,·
CS(=O)(=O)c1ccc(C(=O)NNC(=O)c2cc(-c3ccccc3)n[nH]2)cc1,51.2*,·,0.739,26.1,·,0.488,7.3
N#Cc1c(-c2ccccc2)nc(N2CCOCC2)[nH]c1=O,38.4*,7.8,1.04,-3.7,0.9,0.616,27.5
O=C(NNC(=O)c1ccc(Br)o1)c1csc(N2CCOCC2)n1,-115.2,·,0.892,10.8,·,2.15*,9.7
COc1ccc2nc3cc(Cl)ccc3c(Nc3cc(CN4CCCC4)c(O)c(CN4CCCC4)c3)c2n1,43.2*,·,0.884,11.6,·,0.568,-60.1*
COc1ccc(CN2CCN(C(=O)c3c(-c4ccccc4)noc3C)CC2)cc1F,-1.7,·,0.9,10.0,·,1.02,·
COc1ccccc1C(=O)NNC(=O)c1csc(N2CCOCC2)n1,-104.7,·,0.984,1.6,·,2.05*,2.5
